The text below walks through data of publication PMC8600646 (ACS Omega, 2021).

Converted amounts (≈) assume the structure as drawn. “And” between values parts separate entries of the source, which are not always exact repeats. Equal values may be shown once. Read-outs that look alike come from different tables or passages of the source.

Data set [1] can be described thus: Hydraulic radius calculated with the Stokes-Einstein equation. The class given is physicochemical. Conditions: from Dred CV, 298K. An outline of the steps:
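Stokes–Einstein estimate that uses Dred from the CV fits, the measured solution viscosity and T = 298 K. Viscosities come from a concentric-cylinder rotational rheometer (KCl-based solutions) or a calibrated Ubbelohde glass viscometer (1 M H2SO4 and 15 wt % proline).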

The nature of data set [2]: Electrochemical impedance spectroscopy. The data set is classed as physicochemical. Summed up: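 Glassy carbon rotating disk (5 mm; 0.196 cm2) with Ag/AgCl reference and Pt wire counter; polished as for CV. Solutions hold 1 mM reduced radical plus 1 mM oxidised form, made by bulk electrolysis at 0.75 V vs Ag/AgCl for 5–10 h. Run at open-circuit potential, 2500 rpm, 10 mV amplitude, 0.5–100000 Hz. Rct comes from a Nyquist fit, then j0, then k0 assuming α = 0.5.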

Data set [3] can be described thus: Linear sweep voltammetry with rotating disk electrode. The class given is physicochemical. Conditions: for Dox (LSV): oxidized species.
The conditions of data set [4]: cited from earlier work; for Dred, previously reported: aqueous solution.
A further data set is described as follows: Cyclic voltammetry. The class given is physicochemical. As to conditions: for Dred (CV): 1 mM; for Dox (CV): oxidized species. Summed up:
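Three-electrode cell: 3 mm glassy carbon working electrode (0.0707 cm2), Ag/AgCl in 3 M KCl reference, Pt wire counter. Electrode polished with 0.05 μm alumina and rinsed with water and methanol. Nitroxide starts at 1 mM; hydrotrope electrolytes readjusted to pH 7.0 (HCl) or, for the disulfonate, to about 0 (H2SO4). Triplicate CVs at 0.001–1 V/s, three cycles per rate.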

For data set [5] the following is noted: cited from earlier work.
For data set [6] the following is noted: for 3,4-dimethylbenzenesulfonate; cited from earlier work.
A short description of data set [7]: Viscosity measurements of hydrotrope solutions. The class given is physicochemical. Conditions: 20 wt % hydrotrope in 1 M KCl, rotational rheometer. Summed up: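 Rotational rheometer with concentric cylinder geometry over shear rates of 10 to 100/s. Solutions tested: 1 M KCl, 20 wt % NaXS and 20 wt % NapTS.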

With `CC1(C)CC(O)CC(C)(C)N1[O]` [4-OH-TEMPO, 4-OH-TEMPO free radical], the hydraulic radius was 3.7 Å in data set [1] (20 wt % NaXS), 2.7 Å in data set [1] (20 wt % NapTS) and 3.3 Å in data set [1] (no hydrotrope (1 M KCl)). Further, the “standard rate constant k0 (EIS)” value in data set [2] (1 M KCl, no hydrotrope) turned out to be 0.08 ± 0.00 cm/s; in data set [2] (20 wt % NaXS in 1 M KCl), 0.29 ± 0.11 cm/s; in data set [2] (20 wt % NapTS in 1 M KCl) it was 0.12 ± 0.01 cm/s. Also, the “Dred (LSV)” value in data set [3] (1 M KCl, no hydrotrope) was 10.53 × 10^–6 cm^2/s; in data set [3] (20 wt % NaXS in 1 M KCl) it was 6.63 × 10^–6 cm^2/s; in data set [3] (20 wt % NapTS in 1 M KCl) it was 8.53 × 10^–6 cm^2/s. In addition, the “standard rate constant k0 (LSV)” value in data set [3] (1 M KCl, no hydrotrope) was found to be 0.09 ± 0.07 cm/s; in data set [3] (20 wt % NaXS in 1 M KCl), 0.12 ± 0.11 cm/s; in data set [3] (20 wt % NapTS in 1 M KCl), 0.32 ± 0.33 cm/s. Besides, the “Dox (LSV)” value in data set [3] (1 M KCl, no hydrotrope) was 6.03 × 10^–6 cm^2/s; in data set [3] (20 wt % NaXS in 1 M KCl), 3.76 × 10^–6 cm^2/s; in data set [3] (20 wt % NapTS in 1 M KCl), 4.40 × 10^–6 cm^2/s. Besides, the “Dred, previously reported” value in data set [4] (ref 11) was 29.5 × 10^–6 cm^2/s; in data set [4] (ref 42), 7.7 × 10^–6 cm^2/s. The “formal reduction potential E0'” value is 0.59 V vs Ag/AgCl in data set [4] (circumneutral pH); 0.59 ± 0.00 V vs Ag/AgCl and 0.59 V vs Ag/AgCl in the data set “Cyclic voltammetry” (1 M KCl, no hydrotrope); 0.59 ± 0.01 V in “Cyclic voltammetry” (20 wt % NaXS in 1 M KCl, vs Ag/AgCl); 0.59 ± 0.00 V in the data set “Cyclic voltammetry” (20 wt % NapTS in 1 M KCl, vs Ag/AgCl); 0.59 ± 0.00 V in “Cyclic voltammetry” (20 wt % urea in 1 M KCl, vs Ag/AgCl). Moreover, the “Dred (CV)” value in “Cyclic voltammetry” (1 M KCl, no hydrotrope) was 7.00 ± 0.24 × 10^–6 cm^2/s; in the data set “Cyclic voltammetry” (20 wt % NaXS in 1 M KCl) it was 3.33 ± 0.04 × 10^–6 cm^2/s; in the data set “Cyclic voltammetry” (20 wt % NapTS in 1 M KCl), 4.27 ± 0.14 × 10^–6 cm^2/s; in “Cyclic voltammetry” (20 wt % urea in 1 M KCl), 5.90 ± 0.07 × 10^–6 cm^2/s. Further, the “standard rate constant k0 (CV)” value in the data set “Cyclic voltammetry” (1 M KCl, no hydrotrope, glassy carbon electrode) was 0.35 ± 0.14 cm/s; in the data set “Cyclic voltammetry” (20 wt % NaXS in 1 M KCl) it was 0.48 ± 0.19 cm/s; in “Cyclic voltammetry” (20 wt % NapTS in 1 M KCl), 0.95 ± 0.07 cm/s; in “Cyclic voltammetry” (20 wt % urea in 1 M KCl), 0.78 ± 0.16 cm/s. Further, the “Dox (CV)” value is listed as 6.82 ± 0.32 × 10^–6 cm^2/s in “Cyclic voltammetry” (1 M KCl, no hydrotrope); 3.50 ± 0.11 × 10^–6 cm^2/s in “Cyclic voltammetry” (20 wt % NaXS in 1 M KCl); 4.92 ± 0.15 × 10^–6 cm^2/s in the data set “Cyclic voltammetry” (20 wt % NapTS in 1 M KCl); 5.55 ± 0.12 × 10^–6 cm^2/s in the data set “Cyclic voltammetry” (20 wt % urea in 1 M KCl).
As to `Cc1cc2nc3c(=O)[nH]c(=O)nc-3n(C[C@H](O)[C@H](O)[C@H](O)COP(=O)(O)O)c2cc1C` [FMN, riboflavin-5′-monophosphate], the aqueous solubility (in general, the concentration that dissolves in the medium under given conditions) in data set [5] (1.0 M KOH, no hydrotrope) was 100 mM (≈ 45.6 mg/mL).
Turning to `Oc1ccc(O)cc1` [hydroquinone, benzene-1,4-diol, reference compound], the solubility (as a rule, how much of the substance goes into solution per volume) in data set [5] (deionized water, 4.0 M urea) was 1500 mM (≈ 165 mg/mL).
Turning to sodium xylenesulfonate [NaXS], the pKA in data set [6] is reported as 10.36. Moreover, the viscosity of solution in data set [7] is 1.8 × 10^–3 Pa·s.
